Published values of several laboratories.
Protocols differ between the studies behind these lines.
TRPM8: Transient receptor potential cation channel subfamily M member 8 (TRPM8, Homo sapiens, UniProt Q7Z2W7)
LATS2: Serine/threonine-protein kinase LATS2 (LATS2, Homo sapiens, UniProt Q9NRM7)
AKR1B1: Aldo-keto reductase family 1 member B1 (AKR1B1, Homo sapiens, UniProt P15121)

| SMILES | target | test | measurement | result |
| --- | --- | --- | --- | --- |
| NCCS(=O)(=O)O | Sodium- and chloride-dependent taurine transporter (SLC6A6, Homo sapiens, UniProt P31641) | binding, MST | Kd | 0.71 µM |
| O=C1NC(c2cccc([N+](=O)[O-])c2)=CCN1c1ccccc1O | TRPM8 | ion current, agonist, patch clamp | EC50 | 0.412 µM |
| CNC(=O)c1ccccc1Nc1nc(Nc2ccc(N3CCNCC3)cc2)ncc1Cl | LATS2 | target engagement in cells, BRET | IC50 | 0.211 µM |
| CCNC(=O)C1CC(C)CCC1C(C)C (stereo not shown) | TRPM8 | calcium signal, agonist | EC50 | 8.36 µM |
| N#Cc1ccc(O[C@H]2CC[C@H](NC(=O)c3ccc(N4CCC(CN5CCN(c6cc7c(cc6F)C(=O)N(C6CCC(=O)NC6=O)C7=O)CC5)CC4)nn3)CC2)cc1Cl (stereo partly shown) | Platelet glycoprotein 4 (CD36, Homo sapiens, UniProt P16671) | binding, SPR | Kd | 5.9 µM |
| COc1cc(/C=N/NC(=S)N/N=C\c2ccc([N+](=O)[O-])cc2)ccc1Oc1ccnc2cc(Cl)ccc12 | AKR1B1 | enzyme activity, inhibitor, absorbance | IC50 | 16.6 µM |
| CCCCC(=O)Nc1ccc(-c2ccc3ncn(CCC)c(=O)c3c2)cn1 | Phosphatidylinositol 5-phosphate 4-kinase type-2 gamma (PIP4K2C, Homo sapiens, UniProt Q8TBX8, del300-341) | binding, ITC | Kd | 0.123 µM |
| CCCCC1OC(=O)c2ccccc21 (stereo not shown) | Vimentin (VIM, Homo sapiens, UniProt P08670) | binding, SPR | Kd | 3.42 µM |
| COc1cc(/C=N/NC(=S)NN=Cc2sccc2C)ccc1Oc1ccnc2cc(Cl)ccc12 | AKR1B1 | enzyme activity, inhibitor, absorbance | IC50 | 15.9 µM |
| CCCCCCCP(=O)(C(C)C)C(C)C | TRPM8 | calcium signal, agonist | EC50 | 4.73 µM |
| Cc1cc(-c2ccnc3[nH]cc(F)c23)cc(F)c1[C@@]1(O)[C@H](C)CN(C2COC2)C[C@@H]1C | LATS2 | enzyme activity, inhibitor, radiometric | IC50 | 0.009 µM |
| COc1cc(/C=N/NC(=S)N/N=C/c2ccc(Br)s2)ccc1Oc1ccnc2cc(Cl)ccc12 | AKR1B1 | enzyme activity, inhibitor, absorbance | IC50 | 17.7 µM |
| Fc1c[nH]c2nccc(-c3ccc(C4CCNCC4)cc3)c12 | LATS2 | enzyme activity, inhibitor, radiometric | IC50 | 0.011 µM |
| COc1ccc(NC(=O)[C@@H]2C[C@H](C)CC[C@H]2C(C)C)cc1 | TRPM8 | ion current, agonist, patch clamp | EC50 | 4 µM |
| Cc1cc(-c2ccnc3[nH]cc(F)c23)cc(F)c1[C@@]1(O)[C@H](C)CN(C2CCS(=O)(=O)CC2)C[C@@H]1C | LATS2 | enzyme activity, inhibitor, radiometric | IC50 | 0.0055 µM |
| COc1cc(/C=N/NC(=S)NN=Cc2ccc(CO)o2)ccc1Oc1ccnc2cc(Cl)ccc12 | AKR1B1 | enzyme activity, inhibitor, absorbance | IC50 | 21.3 µM |
